In article PMC4002123 (Journal of Medicinal Chemistry, 2014):
“Also recorded” adds a separate entry of the source.

Key:
[1] = Mouse plasma concentrations after single oral dose; assay type: in vivo; conditions: mice, single oral dose 5 mg/kg
Method in brief: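 Female C57BL/6 mice dosed once by oral gavage at 5 mg/kg, test compound dissolved in ethanol and given in PBS. Blood drawn from orbital sinus at 1, 3, 6 and 24 h after dosing. Each group of mice sampled only once.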

[2] = test system: bovine brain tubulin; assay: Tubulin polymerization assay in vitro; assay type: biochemical; conditions: compared to vehicle
[3] = test system: chick embryo chorioallantoic membrane; assay: Chick embryo chorioallantoic membrane; assay type: in vivo; conditions: collagen plug with bFGF + VEGF (BV), scored 4 days after treatment
Method in brief: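 Fertilized chick eggs incubated 3 days at 37.5 °C, then shell-free in covered weighboats for 10 more days. Collagen onplants (2.1 mg/mL rat tail collagen, 10 ng/plug bFGF, 30 ng/plug VEGF) with or without test compound placed on CAM over nylon mesh; four per egg, at least three eggs. After 4 days, plugs on surviving embryos imaged and scored blind 0–3; means ± SEM.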

[4] = test system: HeLa cells; assay: Immunofluorescence of interphase microtubules, HeLa; assay type: cell-based, human; conditions: 1 μM, 24 h
Method in brief: (§1)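 Cells grown on chamber slides and exposed to DMSO vehicle or test compound, then fixed in 3.7% formaldehyde and permeabilised for 4 min with 0.1% Triton X-100 in PBS. Blocked 1 h in PBS/1% BSA with calf serum. Stained with mouse anti-β-tubulin (1:200), then Alexa 488 goat anti-mouse (1:200) for 2 h at room temperature. Imaged by fluorescence microscopy.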

[5] = test system: colchicine binding site of tubulin; assay: Competitive LC-MS/MS binding assay, colchicine binding site; conditions: colchicine 1.2 μM, tubulin 1.3 mg/mL, 37 °C, 1 h; highest value reached
[6] = test system: MDA-MB-231 cells; assay: Immunofluorescence of interphase microtubules, MDA-MB-231; assay type: cell-based, human; conditions: 1 μM, 24 h
Method in brief: as §1

[7] = test system: MDA-MB-231 cells; assay: Antiproliferative assay; assay type: cell-based, human; conditions: read-out: growth inhibition IC50, MDA-MB-231; MDA-MB-231, 72 h
Method in brief: (§2)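 Seeded at 5 × 10^3 cells/well and grown 24 h. Medium then replaced with fresh medium holding test compound at a range of concentrations; DMSO below 0.25%. Incubated at 37 °C for 72 h. Resazurin added for 2 h, then fluorescence read at ex 560 / em 590 nm.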

[8] = test system: A549 cells; assay: Antiproliferative assay; assay type: cell-based, human; conditions: read-out: growth inhibition IC50, A549; A549, 72 h
Method in brief: as §2

[9] = test system: HeLa cells; assay: Antiproliferative assay; assay type: cell-based, human; conditions: read-out: growth inhibition IC50, HeLa, 72 h
Method in brief: as §2

Molecule | plasma concentration at 6 h [1] | plasma concentration at 24 h [1] | inhibition of tubulin polymerization ([2]; compound at 1 μM) | inhibition of new vessel growth (angiogenesis score, scale 0-3) [3] | effect on interphase microtubule network [4] | relative binding capacity, % of colchicine binding [5] [%] | effect on interphase microtubule network [6] | inhibition of tubulin polymerization ([2]; compound at 10 μM) | IC50 [7] [µM] | IC50 [8] [µM] | IC50 [9] [µM] | peak plasma concentration [1]
COc1ccc(-c2cccc(-c3ccc(OC)c(O)c3)n2)c(OC)c1 [4s, 5-(6-(2,4-Dimethoxyphenyl)pyridine-2-yl)-2-methoxyphenol] | dropping rapidly | below detection limit | failed to inhibit tubulin polymerization | inhibition of new vessel growth; also recorded: scored significantly lower than the positive control (BV) |  |  |  |  |  |  |  | 
COc1ccc(/C=C\c2cc(OC)c(OC)c(OC)c2)cc1O [CA-4, Combretastatin-A4, reference compound] | no longer detectable | no longer detectable |  | inhibition of new vessel growth | very similar loss of the microtubule network | 78 | very similar loss of the microtubule network | nearly completely blocked tubulin polymerization |  |  |  | 
2-(2,4-Dimethoxyphenyl)-6-(2,5-dimethoxyphenyl)pyridine [4m] |  |  |  |  |  |  |  |  | 0.034 ± 0.004 | 0.33 ± 0.01 | 0.034 ± 0.002 | 
5-Bromo-2-(2,4-dimethoxyphenyl)pyridine [2f] |  |  |  |  |  |  |  |  | > 100 | > 100 | > 25 | 
2-Methoxy-5-(6-(3,4,5-trimethoxyphenyl)pyridine-2-yl)phenol [4t] |  |  | failed to inhibit tubulin polymerization | inhibition of new vessel growth; also recorded: scored significantly lower than the positive control (BV) |  |  |  | 32% | 0.069 ± 0.0028 | 2.64 ± 0.38 | 0.0047 ± 0.0009 | lower peak concentrations than CA-4
COc1ccc(-c2cccc(-c3ccc(OC)cc3OC)n2)cc1 [4h, 2-(2,4-Dimethoxyphenyl)-6-(4-methoxyphenyl)pyridine] |  |  | failed to inhibit tubulin polymerization | inhibition of new vessel growth | dramatic reduction of the interphase microtubule network |  | dramatic reduction of the interphase microtubule network | remained ineffective against tubulin polymerization |  |  |  | lower peak concentrations than CA-4
5-Bromo-2-(3,4,5-trimethoxyphenyl)pyridine [2e] |  |  |  |  |  |  |  |  | 12.05 ± 0.02 | > 25 | 14 ± 0.3 | 
